A selection: hits, their analogues and other compounds. The true share with any hit is near 2.6%.
SENP6 inh = SENP6 protease inhibition. Recombinant SENP6 catalytic domain, aminoluciferin luminescence. Q9GZR1. inhibition, % at 10 µM. 330,000 tested, 1.8% active. AID 2599;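 active = inhibition above about 50% at the single tested dose, limit read from the data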
Platelet DG rel = modulates dense granule release in human platelets; human platelet-rich plasma, SFLLRN dense granule ATP release, luminescence; inhibition, %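 (compounds screened at 7.5 µM in platelet-rich plasma)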; 300,000 tested, 0.22% active; AID 1663;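 active = mean replicate score, as percent of positive control, at or above 50; inconclusive = mean below 50 but at least one replicate at or above 50; inactive = mean and every replicate below 50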
SENP8 block-1 = SENP8 protease inhibition | inhibition, % at 10 µM | Q96LD8 | purified SENP8, Z-RLRGG-aminoluciferin cleavage, luminescence | 330,000 tested, 1.2% active; in the data active = inhibition above about 50%
SENP7 inh = blocks the human protease SENP7. AID 434973. Q9BQF6. inhibition, % at 5 µM. 330,000 tested, 1.5% active. recombinant SENP7, Z-RLRGG-aminoluciferin luminescence, 40 min;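 active = inhibition above about 50% at the single test dose, limit read from the data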
Target sequence (Q9BQF6 706-1050 limits assumed): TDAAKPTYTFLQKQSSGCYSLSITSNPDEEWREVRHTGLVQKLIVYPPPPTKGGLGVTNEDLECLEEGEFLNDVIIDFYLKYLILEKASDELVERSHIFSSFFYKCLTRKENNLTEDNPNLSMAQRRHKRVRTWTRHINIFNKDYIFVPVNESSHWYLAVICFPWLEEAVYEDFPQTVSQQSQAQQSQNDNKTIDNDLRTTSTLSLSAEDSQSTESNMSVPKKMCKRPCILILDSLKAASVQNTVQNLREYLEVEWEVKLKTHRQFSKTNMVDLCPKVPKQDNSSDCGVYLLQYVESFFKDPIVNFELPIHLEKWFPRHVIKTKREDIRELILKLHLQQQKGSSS
SENP1 FRET inh = blocks the human SENP1 SUMO protease catalytic domain. Q9P0U3. recombinant SENP1 catalytic domain, CyPet-SUMO1-YPet FRET cleavage. 360,000 tested, 0.21% active. inhibition, % at 10 µM. AID 624204;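 active = inhibition at least 30% at 10 µM, raw YFP signal under a set limit, fluorescence ratio 0.5 to 1.5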
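Controls: no-enzyme wells low, DMSO-plus-enzyme wells high control. Test system: human recombinant His6-tagged SENP1 catalytic domain enzyme. Reagent: SFCypet-SUMO1-SFYpet FRET protein substrate, 25 nM final. Doses: one dose per compound, 10 µM, 0.5% DMSO. Detection: FRET, CFP and YFP emission. Timing: 50 min reaction at room temperature.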
SENP8 block-2 = blocks human SENP8 cleavage of Nedd8 substrate; Q96LD8; recombinant SENP8, Nedd8 substrate fluorescence; inhibition, % at 20 µM; 360,000 tested, 0.64% active; AID 602440; in the data active = inhibition mostly above about 40%, no sharp cut-off; inactive = mostly below about 27%
SENP8 conf = confirmation of human SENP8 protease inhibitors | shares compounds with SENP7 inh | Recombinant SENP8, Z-RLRGG-aminoluciferin luminescence, 60 min | inhibition, % at 12.5 µM | 6,200 tested, 40% active | AID 488912;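 active = mean inhibition across replicates above about 50%, limit read from the data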
SENP6 confirm = human SENP6 inhibition, confirmed. AID 488915. 6,200 tested, 58% active. shares compounds with SENP7 inh. recombinant SENP6, Z-RLRGG-aminoluciferin luminescence. inhibition, % at 12.5 µM
SENP7 confirm = human SENP7 inhibition, confirmed; shares compounds with SENP7 inh; recombinant SENP7, Z-RLRGG-aminoluciferin luminescence, 40 min; inhibition, % at 12.5 µM; 6,200 tested, 69% active
Casp3 SENP sel = inhibits human caspase-3 in SENP selectivity test; shares compounds with SENP7 inh; purified caspase-3, Z-DEVD-aminoluciferin luminescence, 60 min; inhibition, % at 12.5 µM; 6,200 tested, 60% active;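 active = mean inhibition above about 50%, limit read from the data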
Target sequence (P42574 28-227 limits assumed): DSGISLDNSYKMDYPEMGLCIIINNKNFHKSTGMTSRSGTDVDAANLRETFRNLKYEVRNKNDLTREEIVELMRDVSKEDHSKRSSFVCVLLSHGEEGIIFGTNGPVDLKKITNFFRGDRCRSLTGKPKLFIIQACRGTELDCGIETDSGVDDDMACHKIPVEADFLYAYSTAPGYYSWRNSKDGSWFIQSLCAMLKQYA
Luc interf = counter-screen for SENP inhibitors: luminescence interference | inhibition, % at 12.5 µM | 6,200 tested, 39% active | Pre-incubated SENP8/Z-RLRGG-aminoluciferin, luciferase luminescence interference | shares compounds with SENP7 inh;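 active = mean inhibition above about 50% when retested at one dose, limit read from the data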
Numbers stand for hits; i = inactive; ? = inconclusive; nt = no result given.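 Rule for the calls, unless noted: active = mean inhibition above about 50% in the one-dose retest (limit read from the data); inactive = the rest.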

SMILES | SENP6 inh | Platelet DG rel | SENP8 block-1 | SENP7 inh | SENP1 FRET inh | SENP8 block-2 | SENP8 conf | SENP6 confirm | SENP7 confirm | Casp3 SENP sel | Luc interf
O=C1OC(Nc2ccc3ncccc3c2)c2ccccc21 (stereo not given) | 72 | i | i | i | i | i | i | i | i | i | i
COc1ccc(CCNS(=O)(=O)c2ccc([N+](=O)[O-])cc2)cc1OC | i | i | i | i | i | i | nt | nt | nt | nt | nt
CCCc1cc2c(=O)c(-c3ccc4c(c3)OCCO4)coc2cc1OC(=O)c1ccco1 | i | i | i | i | i | i | nt | nt | nt | nt | nt
CS(=O)(=O)N1Cc2cc(C(=O)NCC3CC3)nc(-c3cccc(-c4cccnc4)c3)c2[C@@H]1CCO | nt | nt | nt | nt | i | i | nt | nt | nt | nt | nt
O=C(CC1C(=O)NCCN1Cc1ccccn1)NCCc1ccccc1F (stereo not given) | i | i | i | i | i | i | nt | nt | nt | nt | nt
Cc1ccc(-c2nc(-c3ccncc3)no2)cc1 | nt | i | nt | nt | i | i | nt | nt | nt | nt | nt
O=C(c1ccccc1)c1cc2ccccc2o1 | 74.3 | i | 50.8 | 65.5 | i | i | i | 58.1 | 82.5 | 52.9 | i
O=C(Oc1ccc2c(c1)OCO2)c1ccc(F)cc1Cl | 91 | i | 75 | 88 | i | i | 73 | 84 | 97 | 77 | 75
CCOc1ccccc1NC(=O)c1cc(S(=O)(=O)NCc2ccco2)ccc1F | i | i | i | i | i | i | nt | nt | nt | nt | nt
CSc1ccccc1NC(=S)Nc1cc(C)cc(C)c1 | i | i | i | i | i | i | nt | nt | nt | nt | nt
O=C(O)CCN1C(=O)/C(=C\c2cccc(OCc3ccccc3)c2)SC1=S | 95.6 | i | 96.4 | i | i | i | i | i | i | i | i
C[C@H](N)c1nnc(SCC(N)=O)o1 | i | i | i | i | i | i | nt | nt | nt | nt | nt
CCOC(=O)/C(=N/Nc1ccc(Br)cc1)N1CC(C)OC(C)C1 (stereo not given) | nt | nt | nt | nt | i | i | nt | nt | nt | nt | nt
COC(=O)c1nn(-c2ccc3c(c2)OCO3)cc1O | 72 | i | i | 79 | i | i | 67 | 64 | 90 | 91 | 72
Cc1ccc(C(=O)Nc2ccc3c(c2)OCO3)cc1Cl | i | i | i | 51 | i | i | i | i | 61 | i | i
COC(=O)C1(Cc2cc(-c3ccccc3)no2)CCN(C(=O)OC(C)(C)C)CC1 | i | i | i | i | i | i | nt | nt | nt | nt | nt
Cn1c(C(=O)NCCc2ccccc2)cc(=O)n(C)c1=O | i | i | i | i | i | i | nt | nt | nt | nt | nt
O=C(NCc1cccnc1)c1cc(C2CCCCN2C(=O)c2cccs2)on1 (stereo not given) | nt | nt | nt | nt | i | i | nt | nt | nt | nt | nt
N#CCc1nc(C(c2ccccc2)c2ccccc2)no1 | i | i | i | i | i | i | nt | nt | nt | nt | nt
O=C(COC(=O)c1cccc(O)c1)c1ccccc1 | 85.5 | i | 78.5 | 86.8 | i | i | 86.4 | 86.7 | 97.2 | 87.5 | 86.5
Cc1oc(/N=C/c2ccccc2O)c(C#N)c1C | i | i | i | i | i | i | nt | nt | nt | nt | nt
COC(=O)c1nn(-c2ccc3c(c2)CCN3C(C)=O)cc1O | 91 | 52 | 75 | 85 | i | i | i | 82 | 97 | 96 | 84
Cc1cc(-n2c(C)cc(C(=O)COc3ccc(F)c(F)c3)c2C)no1 | 64 | nt | i | i | i | i | 60 | 59 | 81 | i | i
O=C(Nc1ccccc1C(F)(F)F)c1cc2ccccc2o1 | 73.5 | i | 66.5 | 68.3 | i | i | 60.5 | 70.6 | 91.6 | 73.6 | 67.3
CCN(CC)Cc1c(O)ccc2c(=O)c(-c3ccc4c(c3)OCCO4)coc12 | i | i | i | i | i | i | nt | nt | nt | nt | nt
SMILES | SENP6 inh | Platelet DG rel | SENP8 block-1 | SENP7 inh | SENP1 FRET inh | SENP8 block-2 | SENP8 conf | SENP6 confirm | SENP7 confirm | Casp3 SENP sel | Luc interf
O=C(O)c1cccc(NC(=O)c2cccc(S(=O)(=O)Nc3cccc([N+](=O)[O-])c3)c2)c1 | 65.5 | i | 51.3 | i | i | i | 71.8 | 68.6 | 86.1 | i | i
C=CCNc1nc2ccccc2c(=O)[nH]1 | i | i | i | i | i | i | nt | nt | nt | nt | nt
COCOCCn1cc(CN2CCS(=O)(=O)N(Cc3ccc(-c4ccc(OC)cc4)cc3)C(C)C2=O)nn1 (stereo not given) | nt | nt | nt | nt | i | i | nt | nt | nt | nt | nt
CC(=O)N1N=C(c2ccc(C)cc2)OC1c1ccc(C(C)C)cc1 (stereo not given) | 66 | i | i | 66 | i | i | i | i | i | i | i
CCCC(=O)N(c1ccccc1)C1C=CS(=O)(=O)C1 (stereo not given) | i | i | i | i | i | i | nt | nt | nt | nt | nt
FC(F)(F)c1cc(CO[C@@H]2CCCN[C@@H]2c2ccccc2)cc(C(F)(F)F)c1 | i | nt | i | i | i | i | nt | nt | nt | nt | nt
CC(O)c1nc2ccc(C(=O)O)cc2[nH]1 (stereo not given) | i | i | i | i | i | i | nt | nt | nt | nt | nt
O=C(c1ccc2c3n(nc2c1)-c1ccc(Cl)cc1CO3)N1CCCCC1 | 87 | i | 86 | 84 | i | i | 84 | 94 | 100 | 94 | i
Cc1ccc2c(c1)nnn2C1CCN(CC(=O)N2CCN(c3ccc(F)cc3)CC2)CC1 | i | i | i | 64 | i | i | i | i | i | i | i
Cc1ccc(/C=N\NC(=O)c2csnn2)cc1 | 55 | i | i | 50 | i | i | i | i | 77 | 81 | i
Cc1cccc(C)c1NC(=O)CN(C)C(=O)c1ccc(COc2ccccc2)cc1 | i | i | i | i | i | i | nt | nt | nt | nt | nt
Cc1ccc(C)c(NC(=O)c2ccc3ccccc3n2)c1 | 96.8 | i | 90.8 | 97.0 | i | i | 81.8 | i | i | 66.9 | i
Cc1occc1C(=O)N/N=C/C(Br)=C\c1ccccc1 | 92 | i | 91 | 96 | i | i | 91 | 95 | 101 | 90 | 61
CCCCN1C(=O)C(CC(=O)NCc2cccc3ccccc23)CC(C(=O)N2CCCCCC2)=C1C (stereo not given) | nt | nt | nt | nt | i | i | nt | nt | nt | nt | nt
O=C(O)c1ccc(-c2noc(-c3cccc(C(F)(F)F)c3)n2)cc1 | 58.4 | i | i | i | i | i | 53.8 | 55.9 | 80.1 | 55.7 | 53.5
CC(C)(C)N1C(=O)Cc2c1nc(N)c1c(N)nc(N3CCCCC3CO)c(C#N)c21 (stereo not given) | 93 | i | 97 | 94 | i | i | i | i | i | i | i
Cc1ccc(N=Cc2c(O)c3ccccc3oc2=O)cc1F | i | i | i | 70 | i | i | i | i | i | i | i
COc1cccc(-c2nc(-c3ccccn3)no2)c1 | 97.3 | i | 91.8 | 97.0 | nt | nt | 94.7 | 97.5 | 102.7 | 98.5 | 96.5
